# Laboratory results reported in ChEMBL document CHEMBL1129609, “Synthesis and antiviral activity evaluation of some new aminoadamantane derivatives. 2” (1996).
# Tests used:
# Human alphaherpesvirus 1 [1] = assay: Antiviral activity against TK-HSV-1 virus infected HEF cell lines.; format: functional
# Procedure, shortened: (§1)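 Human embryonic fibroblasts, from embryonic lung or embryonic skin-muscle, infected with the virus. Endpoint is the minimum inhibitory concentration that reduces virus-induced cytopathicity by 50%. Values are averages of at least two separate experiments.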
# Human alphaherpesvirus 1 [2] = assay: Antiviral activity against HSV-1 virus infected HEF cell lines.; format: functional; procedure, shortened: as §1
# Coxsackievirus B4 [3] = assay: Antiviral activity against Coxsackie B4 virus infected vero cell lines.; format: functional; details: Enterovirus B
# Procedure, shortened: (§2)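 Vero (African green monkey kidney), HeLa (human epithelial) or HEL (human embryonic lung) cell monolayers infected with the virus. Readout is the minimum inhibitory concentration that reduces virus-induced cytopathicity by 50%. Values are averages of at least two separate experiments.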
# HeLa [4] = assay: Effects on cell morphology of HeLa cell lines.; format: functional; details: Homo sapiens
# Procedure, shortened: (§3)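 HeLa (human epithelial) or Vero (African green monkey kidney) cells were examined under the microscope for changes in normal morphology. The value is the minimum concentration causing a detectable alteration, averaged from at least two separate experiments.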
# Enterovirus C = assay: Antiviral activity against polio 1 virus infected HeLa cell lines.; format: functional; procedure, shortened: as §2
# [5] = test system: Vesicular stomatitis virus; assay: Antiviral activity against vesicular stomatitis virus infected HeLa cell lines.; format: functional; procedure, shortened: as §2
# MDCK [6] = assay: Antiviral activity tested against influenza A,H1N1 virus infected MDCK cell lines.; format: functional; details: Canis lupus familiaris
# Coxsackievirus B4 [7] = assay: Antiviral activity against Coxsackie B4 virus infected HeLa cell lines.; format: functional; details: Enterovirus B; procedure, shortened: as §2
# HEL [8] = assay: Inhibition of HEL cell proliferation.; format: functional; details: Homo sapiens
# Procedure, shortened: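 Human embryonic lung fibroblasts were used for the proliferation assay. The value is the concentration that reduces cell proliferation by 50%, averaged from at least two separate experiments.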
# [9] = test system: Mammalian orthoreovirus 1; assay: Antiviral activity against Reo 1 virus infected vero cell lines.; format: functional; procedure, shortened: as §2
# Vaccinia virus = assay: Antiviral activity against vaccinia virus infected HEF cell lines.; format: functional; details: Orthopoxvirus vaccinia; procedure, shortened: as §1
# Influenza B virus = assay: Antiviral activity against influenza B virus infected MDCK cell lines.; format: functional
# Sindbis virus = assay: Antiviral activity against sindbis virus infected Vero cell lines.; format: functional; procedure, shortened: as §2
# Human alphaherpesvirus 3 [10] = assay: Antiviral activity against TK+VZV virus infected HEL cell lines.; format: functional; procedure, shortened: as §2
# [11] = Antiviral activity against influenza A,H3N2 virus infected MDCK cell lines.; format: functional
# [12] = test system: Vesicular stomatitis virus; assay: Antiviral activity against vesicular stomatitis virus infected HEF cell lines.; format: functional; procedure, shortened: as §1
# Human betaherpesvirus 5 = assay: Antiviral activity against HCMV virus infected HEL cell lines.; format: functional; procedure, shortened: as §2
# Vero [13] = assay: Effects on cell morphology of Vero cell lines.; format: functional; details: Chlorocebus sabaeus; procedure, shortened: as §3
# CCRF-CEM [14] = assay: Cytotoxicity against CEM cell lines.; format: functional; details: Homo sapiens
# HEF [15] = assay: Effects on cell morphology of HEF cell lines.; format: functional; details: Homo sapiens
# Procedure, shortened: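 Human embryonic skin-muscle fibroblasts were examined under the microscope for changes in normal cell morphology. The value is the minimum concentration causing a microscopically detectable alteration, averaged from at least two separate experiments.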
# Human alphaherpesvirus 2 = assay: Antiviral activity against HSV-2 virus infected HEF cell lines.; format: functional; procedure, shortened: as §1
# [16] = test system: Human immunodeficiency virus 2; assay: Antiviral activity against HIV-2 virus infected CEM cell lines.; format: functional, CCRF-CEM
# Human respirovirus 3 = assay: Antiviral activity against parainfluenza 3 virus infected Vero cell lines.; format: functional; procedure, shortened: as §2
# [17] = Antiviral activity against influenza A,H2N2 virus infected MDCK cell lines.; format: functional
# MDCK [18] = assay: Antiviral activity of compound was tested against morphology virus infec+ted MDCK cell lines.; format: functional; details: Canis lupus familiaris
# Semliki Forest virus = assay: Antiviral activity against Semliki forest virus infected Vero cell lines.; format: functional; procedure, shortened: as §2
# Human alphaherpesvirus 3 [19] = assay: Antiviral activity against TK-VZV virus infected HEL cell lines.; format: functional; procedure, shortened: as §2
# [20] = test system: Human immunodeficiency virus 1; assay: Antiviral activity against HIV-1 virus infected CEM cell lines.; format: functional, CCRF-CEM
# Vero [21] = assay: Antiviral activity of compound was tested against sindbis virus infected vero cell lines.; format: functional; details: Chlorocebus sabaeus; procedure, shortened: as §2
# HEF [22] = assay: Antiviral activity of compound was tested against morphology virus infected HEF cell lines.; format: functional; details: Homo sapiens
# Vero [23] = assay: Antiviral activity of compound was tested against reo1 virus infected vero cell lines.; format: functional; details: Chlorocebus sabaeus; procedure, shortened: as §2
# HeLa [24] = assay: Antiviral activity of compound was tested against polio-1 virus infected HeLa cell lines.; format: functional; details: Homo sapiens; procedure, shortened: as §2
# Vero [25] = assay: Antiviral activity of compound was tested against parainfluenza 3,[…] virus infected Vero cell lines.; format: functional; details: Chlorocebus sabaeus; procedure, shortened: as §2
# MDCK [26] = assay: Antiviral activity of compound was tested against influenza A,H3N2 virus infected MDCK cell lines.; format: functional; details: Canis lupus familiaris
# MDCK [27] = assay: Antiviral activity of compound was tested against morphology virus infected MDCK cell lines.; format: functional; details: Canis lupus familiaris
# CCRF-CEM [28] = assay: Antiviral activity of compound was tested against HIV-1 virus infected CEM cell lines.; format: functional; details: Homo sapiens
# HEL [29] = assay: Antiviral activity of compound was tested against TK+VZV virus infected HEL cell lines.; format: functional; details: Homo sapiens; procedure, shortened: as §2
# MDCK [30] = assay: Antiviral activity of compound was tested against influenza […] virus infected MDCK cell lines; format: functional; details: Canis lupus familiaris
# Vero [31] = assay: Antiviral activity of compound was tested against morphology virus infected Vero cell lines.; format: functional; details: Chlorocebus sabaeus
# HEF [32] = assay: Antiviral activity of compound was tested against HSV-2 virus infected HEF cell lines.; format: functional; details: Homo sapiens; procedure, shortened: as §1
# HEL [33] = assay: Antiviral activity of compound was tested against HCMV virus infected HEL cell lines.; format: functional; details: Homo sapiens; procedure, shortened: as §2
# CCRF-CEM [34] = assay: Antiviral activity of compound was tested against viability virus infected CEM cell lines.; format: functional; details: Homo sapiens
# HEL [35] = assay: Antiviral activity of compound was tested against TK-VZV virus infected HEL cell lines.; format: functional; details: Homo sapiens; procedure, shortened: as §2
# HEL [36] = assay: Antiviral activity of compound was tested against proliferation virus infected HEL cell lines.; format: functional; details: Homo sapiens
# HeLa [37] = assay: Antiviral activity of compound was tested against Coxsackie B4 virus infected HeLa cell lines.; format: functional; details: Homo sapiens; procedure, shortened: as §2
# HeLa [38] = assay: Antiviral activity of compound was tested against morphology virus infected HeLa cell lines.; format: functional; details: Homo sapiens
# Vero [39] = assay: Antiviral activity of compound was tested against Coxsackie B4 virus infected vero cell lines.; format: functional; details: Chlorocebus sabaeus; procedure, shortened: as §2
# Vero [40] = assay: Antiviral activity of compound were tested against semliki forest virus infected vero cell lines.; format: functional; details: Chlorocebus sabaeus; procedure, shortened: as §2
# HEF [41] = assay: Antiviral activity of compound was tested against TK-HSV-1 virus infected HEF cell lines.; format: functional; details: Homo sapiens; procedure, shortened: as §1
# HEF [42] = assay: Antiviral activity of compound was tested against vaccinia virus infected HEF cell lines.; format: functional; details: Homo sapiens; procedure, shortened: as §1
# CCRF-CEM [43] = assay: Antiviral activity of compound were tested against HIV-2 virus infected CEM cell lines.; format: functional; details: Homo sapiens
smiles,measurement,setting,value
CCN1CCCCC12C1CC3CC(C1)CC2C3 (centres undefined),MIC50,Human alphaherpesvirus 1 [1],> 200 µg/mL
same,MIC50,Human alphaherpesvirus 1 [2],> 200 µg/mL
same,MIC50,Coxsackievirus B4 [3],> 400 µg/mL
same,MIC50,HeLa [4],> 400 µg/mL
same,MIC50,Enterovirus C,> 400 µg/mL
same,MIC50,[5],> 400 µg/mL
same,MIC50,MDCK [6],4.4 µg/mL
same,MIC50,Coxsackievirus B4 [7],> 400 µg/mL
same,MIC50,HEL [8],> 50 µg/mL
same,MIC50,[9],> 400 µg/mL
same,MIC50,Vaccinia virus,> 200 µg/mL
same,MIC50,Influenza B virus,> 80 µg/mL
same,MIC50,Sindbis virus,> 400 µg/mL
same,MIC50,Human alphaherpesvirus 3 [10],> 50 µg/mL
same,MIC50,[11],> 65 µg/mL
same,MIC50,[12],> 200 µg/mL
same,MIC50,Human betaherpesvirus 5,> 50 µg/mL
same,MIC50,Vero [13],> 400 µg/mL
same,MIC50,CCRF-CEM [14],> 200 µg/mL
same,MIC50,HEF [15],100 µg/mL
same,MIC50,Human alphaherpesvirus 2,> 200 µg/mL
same,MIC50,[16],> 200 µg/mL
same,MIC50,Human respirovirus 3,> 400 µg/mL
same,MIC50,[17],31 µg/mL
same,MIC50,MDCK [18],> 250 µg/mL
same,MIC50,Semliki Forest virus,> 400 µg/mL
same,MIC50,Human alphaherpesvirus 3 [19],> 50 µg/mL
same,MIC50,[20],200 µg/mL
CCN1CCOCC12C1CC3CC(C1)CC2C3 (centres undefined),MIC50,Vero [21],> 400 µg/mL
same,MIC50,HEF [22],> 400 µg/mL
same,MIC50,Human alphaherpesvirus 1 [2],> 400 µg/mL
same,MIC50,Vero [23],> 400 µg/mL
same,MIC50,[5],> 400 µg/mL
same,MIC50,MDCK [6],> 10 µg/mL
same,MIC50,HeLa [24],> 400 µg/mL
same,MIC50,Vero [25],> 400 µg/mL
same,MIC50,MDCK [26],> 57 µg/mL
same,MIC50,MDCK [27],> 250 µg/mL
same,MIC50,CCRF-CEM [28],158 µg/mL
same,MIC50,HEL [29],> 50 µg/mL
same,MIC50,MDCK [30],> 80 µg/mL
same,MIC50,[12],> 400 µg/mL
same,MIC50,Vero [31],> 400 µg/mL
same,MIC50,HEF [32],> 400 µg/mL
same,MIC50,HEL [33],> 50 µg/mL
same,MIC50,CCRF-CEM [34],> 200 µg/mL
same,MIC50,HEL [35],> 50 µg/mL
same,MIC50,[17],10.5 µg/mL
same,MIC50,HEL [36],> 50 µg/mL
same,MIC50,HeLa [37],> 400 µg/mL
same,MIC50,HeLa [38],> 400 µg/mL
same,MIC50,Vero [39],> 400 µg/mL
same,MIC50,Vero [40],> 400 µg/mL
same,MIC50,HEF [41],> 400 µg/mL
same,MIC50,HEF [42],> 400 µg/mL
same,MIC50,CCRF-CEM [43],> 200 µg/mL
CN1CCCCC12C1CC3CC(C1)CC2C3 (centres undefined),MIC50,Human alphaherpesvirus 1 [1],> 200 µg/mL
same,MIC50,Human alphaherpesvirus 1 [2],> 200 µg/mL
same,MIC50,Coxsackievirus B4 [3],> 400 µg/mL
same,MIC50,HeLa [4],> 400 µg/mL
same,MIC50,Enterovirus C,> 400 µg/mL
same,MIC50,[5],> 400 µg/mL
same,MIC50,MDCK [6],6.2 µg/mL
same,MIC50,Coxsackievirus B4 [7],> 400 µg/mL
same,MIC50,HEL [8],> 50 µg/mL
same,MIC50,[9],> 400 µg/mL
same,MIC50,Vaccinia virus,> 200 µg/mL
same,MIC50,Influenza B virus,60 µg/mL
same,MIC50,Sindbis virus,> 400 µg/mL
same,MIC50,Human alphaherpesvirus 3 [10],> 50 µg/mL
same,MIC50,[11],45 µg/mL
same,MIC50,[12],> 200 µg/mL
same,MIC50,Human betaherpesvirus 5,> 50 µg/mL
same,MIC50,Vero [13],> 400 µg/mL
same,MIC50,CCRF-CEM [14],> 200 µg/mL
same,MIC50,HEF [15],100 µg/mL
same,MIC50,Human alphaherpesvirus 2,> 200 µg/mL
same,MIC50,[16],> 200 µg/mL
same,MIC50,Human respirovirus 3,> 400 µg/mL
same,MIC50,[17],0.58 µg/mL
same,MIC50,MDCK [18],> 250 µg/mL
same,MIC50,Semliki Forest virus,> 400 µg/mL
same,MIC50,Human alphaherpesvirus 3 [19],> 50 µg/mL
same,MIC50,[20],115 µg/mL
